Experimental data: ChEMBL document CHEMBL1154689, “Coordination chemistry based approach to lipophilic inhibitors of 1-deoxy-D-xylulose-5-phosphate reductoisomerase” (J Med Chem, 2009)
pIC50: −log10 of the molar value. In brackets after ≈: the same amount, converted by molar mass.

What was measured:
Micrococcus luteus = experiment: Antibacterial activity against Micrococcus luteus WT after 24 hrs by NCCLS method; type: functional
Procedure, shortened: (§1)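 MIC taken as the lowest agent concentration preventing visible bacterial growth after 24 h incubation at 37 °C.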

Pseudomonas aeruginosa = experiment: Antibacterial activity against Pseudomonas aeruginosa H45006 after 24 hrs by NCCLS method; type: functional; settings: H45006, 24 h; procedure, shortened: as §1
Bacillus anthracis = experiment: Antibacterial activity against Bacillus anthracis Sterne after 24 hrs by NCCLS method; type: functional
Escherichia coli [1] = experiment: Antibacterial activity against Escherichia coli B/r after 24 hrs by NCCLS method; type: functional; procedure, shortened: as §1
[2] = Inhibition of Escherichia coli M15 DXR
[3] = Cytotoxicity against human WI38 cells after 24 hrs by MTS assay; type: cell-based; settings: WI-38, 24 h
[4] = Cytotoxicity against human BEAS2B cells after 24 hrs by MTS assay; type: cell-based; settings: BEAS-2B
Escherichia coli [5] = experiment: Inhibition of Escherichia coli M15 DXR at 100 uM

Row | SMILES | MIC (Micrococcus luteus) | MIC (Pseudomonas aeruginosa) | MIC (Bacillus anthracis) | MIC (Escherichia coli [1]) | inhibition (Escherichia coli [5]) | also measured
1 | O=P(O)(O)CCc1ccc(O)c(O)c1 | > 1000 µM | 1000 µM (≈ 218 µg/mL) | 1000 µM (≈ 218 µg/mL) | > 1000 µM |  | 
2 | O=CN(O)CCCP(=O)(O)O [FOSMIDOMYCIN] | > 1000 µM | 20 µM (≈ 3.66 µg/mL) | 100 µM (≈ 18.3 µg/mL) | 10 µM (≈ 1.83 µg/mL) |  | pIC50 [2]: 7.10
3 | Oc1ccc(Cc2ccccc2)cc1O | 200 µM (≈ 40 µg/mL) | 200 µM (≈ 40 µg/mL) | 200 µM (≈ 40 µg/mL) | 1000 µM (≈ 200 µg/mL) |  | pIC50 [2]: 4.65
4 | O=c1ccc(-c2ccccc2)cn1O [1-HYDROXY-5-PHENYLPYRIDIN-2(1H)-ONE] | 100 µM (≈ 18.7 µg/mL) | 50 µM (≈ 9.36 µg/mL) | 20 µM (≈ 3.74 µg/mL) | 100 µM (≈ 18.7 µg/mL) |  | pIC50 [3]: < 3.52; pIC50 [2]: 5.85; pIC50 [4]: < 3.52
5 | O=c1n(O)ccn1Cc1ccccc1 |  |  |  |  | 19% | 
6 | [O-][n+]1cccc(-c2ccccc2)c1 |  |  |  |  | 0% | 
7 | CC1(C)S[C@@H]2[C@H](NC(=O)[C@H](N)c3ccccc3)C(=O)N2[C@H]1C(=O)O [AMPICILLIN] | 1 µM (≈ 0.349 µg/mL) | 500 µM (≈ 175 µg/mL) | 0.1 µM (≈ 0.0349 µg/mL) | 5 µM (≈ 1.75 µg/mL) |  | 
8 | O=C(O)CCc1ccc(O)c(O)c1 |  |  |  |  | 26.2% | 
9 | Oc1ccc(-c2ccccc2)cc1O | 200 µM (≈ 37.2 µg/mL) | 200 µM (≈ 37.2 µg/mL) | 200 µM (≈ 37.2 µg/mL) | 500 µM (≈ 93.1 µg/mL) |  | 
10 | O=c1cc(Cc2ccccc2)[nH]cc1O |  |  |  |  | 0% | 
11 | NC[C@H]1O[C@H](O[C@H]2[C@H](O)[C@@H](O[C@H]3O[C@H](CO)[C@@H](O)[C@H](N)[C@H]3O)[C@H](N)C[C@@H]2N)[C@H](O)[C@@H](O)[C@@H]1O [KANAMYCIN] | 20 µM (≈ 9.69 µg/mL) | 200 µM (≈ 96.9 µg/mL) | 5 µM (≈ 2.42 µg/mL) | 10 µM (≈ 4.85 µg/mL) |  | 
12 | Nc1cc(-c2ccccc2)ccc1O |  |  |  |  | 0% | 
13 | Oc1cnc(Cc2ccccc2)nc1O |  |  |  |  | 30% | 
14 | O=C(O)c1cc(-c2ccccc2)ccc1O |  |  |  |  | 0% | 
15 | Oc1ccc(-c2ccccc2)cn1 |  |  |  |  |  | pIC50 [2]: 4.12
16 | O=c1cc(Cc2ccccc2)occ1O |  |  |  |  | 0% | 
17 | O=C(Cc1ccccc1)NO |  |  |  |  | 26% | 
18 | O=c1ccn(O)c(=O)n1Cc1ccccc1 |  |  |  |  | 0% | 
